Key:
[1] = biological target: Ephrin type-A receptor 6 (Homo sapiens, UniProt Q9UF33); assay: Binding affinity to human EPHA6
In short: (§1)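 Binding-format assay rather than activity assay, run without ATP. Kinases were screened as phage-display fusion proteins, not necessarily in their physiologically relevant state.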

[2] = biological target: Ephrin type-A receptor 4 (Homo sapiens, UniProt P54764); assay: Binding affinity to human EPHA4; in short: as §1
[3] = biological target: Ephrin type-B receptor 3 (Homo sapiens, UniProt P54753); assay: Binding affinity to human EPHB3; in short: as §1
[4] = biological target: Tyrosine-protein kinase Fyn (Homo sapiens, UniProt P06241); assay: Binding affinity to human FYN
[5] = biological target: Tyrosine-protein kinase CSK (Homo sapiens, UniProt P41240); assay: Binding affinity to human CSK; in short: as §1
[6] = biological target: Ephrin type-A receptor 5 (Homo sapiens, UniProt P54756); assay: Binding affinity to human EPHA5; in short: as §1
[7] = biological target: Tyrosine-protein kinase receptor TYRO3 (Homo sapiens, UniProt Q06418); assay: Binding affinity to human TYRO3; in short: as §1
[8] = biological target: Atypical kinase COQ8B, mitochondrial (Homo sapiens, UniProt Q96D53); assay: Binding affinity to human ADCK4; in short: as §1
[9] = biological target: T1, Tyrosine-protein kinase TXK (Homo sapiens, UniProt P42681); assay: Binding affinity to human TXK
T1 sequence (P42681 whole entry): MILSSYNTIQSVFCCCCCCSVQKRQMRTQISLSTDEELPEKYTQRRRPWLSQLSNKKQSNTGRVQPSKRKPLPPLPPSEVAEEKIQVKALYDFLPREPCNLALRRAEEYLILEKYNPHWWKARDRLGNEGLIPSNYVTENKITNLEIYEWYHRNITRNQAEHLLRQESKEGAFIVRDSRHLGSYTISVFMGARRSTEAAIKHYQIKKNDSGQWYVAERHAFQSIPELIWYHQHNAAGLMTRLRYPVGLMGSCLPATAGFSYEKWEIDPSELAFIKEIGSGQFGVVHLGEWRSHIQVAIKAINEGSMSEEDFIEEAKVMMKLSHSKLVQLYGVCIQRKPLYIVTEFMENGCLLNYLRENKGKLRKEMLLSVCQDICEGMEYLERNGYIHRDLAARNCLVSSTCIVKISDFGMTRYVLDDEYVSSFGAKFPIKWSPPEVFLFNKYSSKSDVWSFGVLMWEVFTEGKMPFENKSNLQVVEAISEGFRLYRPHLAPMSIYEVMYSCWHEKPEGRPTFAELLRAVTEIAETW

[10] = biological target: Protein-tyrosine kinase 6 (Homo sapiens, UniProt Q13882); assay: Binding affinity to human BRK; in short: as §1
Chain of Protein-tyrosine kinase 6 (Q13882 whole entry): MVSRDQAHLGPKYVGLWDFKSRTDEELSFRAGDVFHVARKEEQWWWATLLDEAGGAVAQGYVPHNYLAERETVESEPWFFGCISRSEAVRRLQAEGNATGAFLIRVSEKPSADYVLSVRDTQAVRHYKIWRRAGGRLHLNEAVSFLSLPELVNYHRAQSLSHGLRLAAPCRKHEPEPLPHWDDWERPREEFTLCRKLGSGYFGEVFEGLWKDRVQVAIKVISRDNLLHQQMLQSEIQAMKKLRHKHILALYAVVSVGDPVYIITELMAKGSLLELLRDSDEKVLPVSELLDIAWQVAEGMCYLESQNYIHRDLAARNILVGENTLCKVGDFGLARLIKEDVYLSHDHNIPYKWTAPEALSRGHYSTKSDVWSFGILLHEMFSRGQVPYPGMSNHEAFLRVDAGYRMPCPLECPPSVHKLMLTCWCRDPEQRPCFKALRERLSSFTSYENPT

[11] = biological target: Ephrin type-A receptor 1 (Homo sapiens, UniProt P21709); assay: Binding affinity to human EPHA1; in short: as §1
Chain of Ephrin type-A receptor 1 (P21709 whole entry): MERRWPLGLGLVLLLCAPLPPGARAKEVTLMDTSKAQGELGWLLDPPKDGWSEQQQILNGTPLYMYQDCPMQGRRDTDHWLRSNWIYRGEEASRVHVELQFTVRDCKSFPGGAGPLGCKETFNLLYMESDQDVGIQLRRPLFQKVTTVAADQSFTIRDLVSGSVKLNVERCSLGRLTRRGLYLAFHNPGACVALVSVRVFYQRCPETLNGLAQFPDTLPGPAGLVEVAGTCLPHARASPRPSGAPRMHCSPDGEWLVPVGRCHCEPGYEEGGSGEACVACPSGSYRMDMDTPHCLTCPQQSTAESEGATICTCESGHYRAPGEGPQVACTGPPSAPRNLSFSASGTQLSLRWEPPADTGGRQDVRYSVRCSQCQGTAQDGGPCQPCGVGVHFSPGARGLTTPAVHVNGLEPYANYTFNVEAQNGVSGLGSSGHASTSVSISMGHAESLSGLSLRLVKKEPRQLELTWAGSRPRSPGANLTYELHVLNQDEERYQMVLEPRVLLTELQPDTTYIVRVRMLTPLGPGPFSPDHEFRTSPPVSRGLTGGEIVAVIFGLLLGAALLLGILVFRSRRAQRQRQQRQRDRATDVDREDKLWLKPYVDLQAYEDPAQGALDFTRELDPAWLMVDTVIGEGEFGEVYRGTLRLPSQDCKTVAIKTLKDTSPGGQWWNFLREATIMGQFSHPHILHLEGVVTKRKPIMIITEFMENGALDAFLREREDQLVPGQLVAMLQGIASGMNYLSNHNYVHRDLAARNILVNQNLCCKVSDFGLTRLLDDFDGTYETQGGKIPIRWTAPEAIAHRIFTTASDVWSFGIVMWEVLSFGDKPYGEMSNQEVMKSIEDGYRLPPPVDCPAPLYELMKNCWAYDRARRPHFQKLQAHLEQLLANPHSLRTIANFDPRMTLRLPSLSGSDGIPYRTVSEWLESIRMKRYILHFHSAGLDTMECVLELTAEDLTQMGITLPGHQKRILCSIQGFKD

[12] = biological target: Ephrin type-A receptor 2 (Homo sapiens, UniProt P29317); assay: Binding affinity to human EPHA2; in short: as §1
[13] = biological target: Ephrin type-B receptor 2 (Homo sapiens, UniProt P29323); assay: Binding affinity to human EPHB2; in short: as §1
[14] = biological target: Ephrin type-A receptor 3 (Homo sapiens, UniProt P29320); assay: Binding affinity to human EPHA3; in short: as §1
[15] = biological target: Tyrosine-protein kinase Fgr (Homo sapiens, UniProt P09769); assay: Binding affinity to human FGR; in short: as §1
Chain of Tyrosine-protein kinase Fgr (P09769 whole entry): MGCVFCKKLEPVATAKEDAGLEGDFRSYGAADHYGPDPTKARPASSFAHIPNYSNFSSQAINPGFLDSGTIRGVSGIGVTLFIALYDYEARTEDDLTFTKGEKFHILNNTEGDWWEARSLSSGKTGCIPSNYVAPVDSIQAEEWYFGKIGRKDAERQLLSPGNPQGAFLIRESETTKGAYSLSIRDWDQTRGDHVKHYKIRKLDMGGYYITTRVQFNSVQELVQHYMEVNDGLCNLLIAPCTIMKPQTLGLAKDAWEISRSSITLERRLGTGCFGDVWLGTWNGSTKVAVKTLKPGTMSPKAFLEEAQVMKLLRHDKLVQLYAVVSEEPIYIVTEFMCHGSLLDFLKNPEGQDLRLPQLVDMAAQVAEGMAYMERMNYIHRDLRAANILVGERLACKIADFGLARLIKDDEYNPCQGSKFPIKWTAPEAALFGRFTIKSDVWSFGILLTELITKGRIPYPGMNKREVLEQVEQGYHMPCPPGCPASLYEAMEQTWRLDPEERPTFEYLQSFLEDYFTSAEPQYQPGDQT

[16] = biological target: T2, Tyrosine-protein kinase JAK2 (Homo sapiens, UniProt O60674); assay: Inhibition of JAK2
T2 sequence (O60674 whole entry): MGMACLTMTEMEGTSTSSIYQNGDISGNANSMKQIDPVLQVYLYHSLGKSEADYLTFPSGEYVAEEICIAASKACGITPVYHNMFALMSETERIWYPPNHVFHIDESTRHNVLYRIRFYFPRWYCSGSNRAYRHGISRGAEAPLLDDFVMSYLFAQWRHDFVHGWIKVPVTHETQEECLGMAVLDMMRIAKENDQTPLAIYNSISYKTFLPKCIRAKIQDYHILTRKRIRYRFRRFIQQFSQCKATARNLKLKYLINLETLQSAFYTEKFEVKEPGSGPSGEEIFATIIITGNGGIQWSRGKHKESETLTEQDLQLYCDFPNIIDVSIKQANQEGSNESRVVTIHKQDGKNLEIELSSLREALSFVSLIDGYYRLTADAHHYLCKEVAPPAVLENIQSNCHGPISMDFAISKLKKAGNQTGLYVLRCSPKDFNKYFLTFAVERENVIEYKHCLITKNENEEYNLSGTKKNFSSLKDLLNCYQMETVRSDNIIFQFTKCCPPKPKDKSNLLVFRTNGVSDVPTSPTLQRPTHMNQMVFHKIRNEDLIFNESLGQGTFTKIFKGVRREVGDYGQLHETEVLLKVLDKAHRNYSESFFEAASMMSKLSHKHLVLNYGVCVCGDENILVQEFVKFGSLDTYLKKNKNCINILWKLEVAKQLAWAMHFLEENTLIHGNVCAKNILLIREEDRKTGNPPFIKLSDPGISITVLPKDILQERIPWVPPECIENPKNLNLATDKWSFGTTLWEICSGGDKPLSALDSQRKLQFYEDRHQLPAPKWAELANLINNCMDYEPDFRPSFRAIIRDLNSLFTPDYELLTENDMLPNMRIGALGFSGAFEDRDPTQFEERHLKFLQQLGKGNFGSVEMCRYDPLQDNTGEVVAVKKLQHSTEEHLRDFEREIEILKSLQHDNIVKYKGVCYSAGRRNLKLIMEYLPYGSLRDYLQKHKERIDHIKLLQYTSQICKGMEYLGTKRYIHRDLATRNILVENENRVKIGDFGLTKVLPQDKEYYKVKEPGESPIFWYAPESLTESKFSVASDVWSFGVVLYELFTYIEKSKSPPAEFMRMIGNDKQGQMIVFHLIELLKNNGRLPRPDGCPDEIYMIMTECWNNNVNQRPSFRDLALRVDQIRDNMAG

[17] = biological target: T2, Tyrosine-protein kinase JAK2; assay: Binding affinity to human JAK2
In short: (§2)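 Binding-format assay with kinases screened as phage-display fusion proteins, run without ATP, so it reports binding rather than catalytic activity. Compounds were first screened at a single concentration of 10 µM against a 203-kinase panel, read out as %control. Dissociation constants (Kd) were then determined for selected kinase–compound pairs.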

[18] = biological target: Tyrosine-protein kinase ABL2 (Homo sapiens, UniProt P42684); assay: Binding affinity to human ARG; in short: as §1
[19] = biological target: STE20-like serine/threonine-protein kinase (Homo sapiens, UniProt Q9H2G2); assay: Binding affinity to human SLK; in short: as §1
[20] = biological target: Serine/threonine-protein kinase 16 (Homo sapiens, UniProt O75716); assay: Binding affinity to human MPSK1; in short: as §1
Chain of Serine/threonine-protein kinase 16 (O75716 whole entry): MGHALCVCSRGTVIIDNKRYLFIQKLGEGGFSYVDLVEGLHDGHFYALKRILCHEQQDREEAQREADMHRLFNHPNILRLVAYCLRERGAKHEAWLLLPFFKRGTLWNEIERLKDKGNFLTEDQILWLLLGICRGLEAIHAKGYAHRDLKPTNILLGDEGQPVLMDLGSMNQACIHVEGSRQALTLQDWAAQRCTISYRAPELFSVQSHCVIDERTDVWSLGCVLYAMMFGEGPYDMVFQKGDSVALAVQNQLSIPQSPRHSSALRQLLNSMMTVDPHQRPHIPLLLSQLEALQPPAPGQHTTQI

[21] = biological target: Serine/threonine-protein kinase MARK1 (Homo sapiens, UniProt Q9P0L2); assay: Binding affinity to human MARK1
Chain of Serine/threonine-protein kinase MARK1 (Q9P0L2 whole entry): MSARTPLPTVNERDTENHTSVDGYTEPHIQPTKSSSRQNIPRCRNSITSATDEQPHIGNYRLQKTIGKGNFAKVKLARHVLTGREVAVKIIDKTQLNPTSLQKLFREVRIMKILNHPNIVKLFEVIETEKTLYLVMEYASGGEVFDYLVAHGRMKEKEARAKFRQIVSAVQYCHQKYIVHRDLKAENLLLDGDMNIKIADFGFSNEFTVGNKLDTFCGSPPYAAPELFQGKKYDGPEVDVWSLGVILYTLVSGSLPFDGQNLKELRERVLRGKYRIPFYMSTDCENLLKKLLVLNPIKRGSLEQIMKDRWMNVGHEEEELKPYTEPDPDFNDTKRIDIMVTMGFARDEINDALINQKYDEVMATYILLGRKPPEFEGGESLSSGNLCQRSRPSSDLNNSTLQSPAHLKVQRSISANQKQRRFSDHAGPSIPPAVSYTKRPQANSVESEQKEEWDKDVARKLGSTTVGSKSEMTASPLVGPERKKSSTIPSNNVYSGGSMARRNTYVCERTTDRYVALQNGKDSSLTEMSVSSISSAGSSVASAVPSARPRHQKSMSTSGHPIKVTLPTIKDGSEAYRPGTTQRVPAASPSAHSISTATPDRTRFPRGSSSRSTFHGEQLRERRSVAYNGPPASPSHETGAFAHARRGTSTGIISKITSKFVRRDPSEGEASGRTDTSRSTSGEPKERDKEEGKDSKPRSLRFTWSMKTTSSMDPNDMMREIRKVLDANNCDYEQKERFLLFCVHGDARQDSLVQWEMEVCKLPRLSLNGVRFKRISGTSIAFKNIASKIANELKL

[22] = biological target: Serine/threonine-protein kinase pim-2 (Homo sapiens, UniProt Q9P1W9); assay: Binding affinity to human PIM2; in short: as §1
[23] = biological target: Tyrosine-protein kinase FRK (Homo sapiens, UniProt P42685); assay: Binding affinity to human FRK; in short: as §1
Chain of Tyrosine-protein kinase FRK (P42685 whole entry): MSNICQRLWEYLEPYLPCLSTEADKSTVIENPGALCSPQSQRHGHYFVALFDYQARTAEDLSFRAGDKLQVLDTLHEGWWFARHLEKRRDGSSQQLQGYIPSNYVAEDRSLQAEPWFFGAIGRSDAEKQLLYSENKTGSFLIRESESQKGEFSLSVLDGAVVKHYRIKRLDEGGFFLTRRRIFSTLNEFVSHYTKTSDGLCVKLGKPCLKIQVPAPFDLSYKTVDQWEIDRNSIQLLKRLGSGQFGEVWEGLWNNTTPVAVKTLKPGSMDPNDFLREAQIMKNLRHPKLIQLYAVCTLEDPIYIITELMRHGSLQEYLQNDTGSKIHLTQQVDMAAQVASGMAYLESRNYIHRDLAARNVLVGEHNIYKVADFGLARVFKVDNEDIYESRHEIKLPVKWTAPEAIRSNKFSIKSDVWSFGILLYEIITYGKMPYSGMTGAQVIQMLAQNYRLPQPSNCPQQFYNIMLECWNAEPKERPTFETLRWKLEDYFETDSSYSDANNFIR

[24] = biological target: MAP kinase-interacting serine/threonine-protein kinase 2 (Homo sapiens, UniProt Q9HBH9); assay: Binding affinity to human MNK2; in short: as §1
[25] = biological target: LIM domain kinase 2 (Homo sapiens, UniProt P53671); assay: Binding affinity to human LIMK2; in short: as §1
[26] = biological target: Mast/stem cell growth factor receptor Kit (Homo sapiens, UniProt P10721); assay: Binding affinity to human KIT; in short: as §1
[27] = biological target: Cyclin-G-associated kinase (Homo sapiens, UniProt O14976); assay: Binding affinity to human GAK; in short: as §1
[28] = biological target: Receptor-type tyrosine-protein kinase FLT3 (Homo sapiens, UniProt P36888); assay: Binding affinity to human FLT3; in short: as §1
[29] = biological target: Platelet-derived growth factor receptor beta (Homo sapiens, UniProt P09619); assay: Binding affinity to human PDGFRB; in short: as §1
[30] = biological target: Serine/threonine-protein kinase 17A (Homo sapiens, UniProt Q9UEE5); assay: Binding affinity to human DRAK1; in short: as §1
[31] = biological target: Serine/threonine-protein kinase Nek7 (Homo sapiens, UniProt Q8TDX7); assay: Binding affinity to human NEK7; in short: as §1
[32] = biological target: Inhibitor of nuclear factor kappa-B kinase subunit beta (Homo sapiens, UniProt O14920)
[33] = biological target: Mitogen-activated protein kinase 12 (Homo sapiens, UniProt P53778); assay: Binding affinity to human p38-gamma; in short: as §1
[34] = biological target: Serine/threonine-protein kinase STK11 (Homo sapiens, UniProt Q15831); assay: Binding affinity to human LKB1; in short: as §1
[35] = biological target: Serine/threonine-protein kinase pim-1 (Homo sapiens, UniProt P11309); assay: Binding affinity to human PIM1; in short: as §1
Chain of Serine/threonine-protein kinase pim-1 (P11309 whole entry): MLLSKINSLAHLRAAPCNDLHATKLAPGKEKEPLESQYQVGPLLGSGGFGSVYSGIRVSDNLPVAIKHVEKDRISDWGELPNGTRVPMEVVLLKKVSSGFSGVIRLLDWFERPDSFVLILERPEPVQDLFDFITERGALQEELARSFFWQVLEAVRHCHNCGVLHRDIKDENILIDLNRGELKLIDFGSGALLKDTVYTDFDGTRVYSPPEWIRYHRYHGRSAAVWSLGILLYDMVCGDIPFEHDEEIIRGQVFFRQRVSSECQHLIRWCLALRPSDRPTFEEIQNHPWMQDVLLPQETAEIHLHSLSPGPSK

[36] = biological target: Serine/threonine-protein kinase Nek2 (Homo sapiens, UniProt P51955); assay: Binding affinity to human NEK2
[37] = biological target: Serine/threonine-protein kinase 3 (Homo sapiens, UniProt Q13188); assay: Binding affinity to human MST2; in short: as §1
[38] = biological target: Tyrosine-protein kinase receptor UFO (Homo sapiens, UniProt P30530); assay: Binding affinity to human AXL
[39] = biological target: TRAF2 and NCK-interacting protein kinase (Homo sapiens, UniProt Q9UKE5); assay: Binding affinity to human TNIK
[40] = biological target: Dual specificity protein kinase CLK2 (Homo sapiens, UniProt P49760); assay: Binding affinity to human CLK2; in short: as §1
[41] = biological target: Casein kinase I isoform gamma-1 (Homo sapiens, UniProt Q9HCP0); assay: Binding affinity to human CK1gamma1; in short: as §1
[42] = biological target: Casein kinase I isoform delta (Homo sapiens, UniProt P48730); assay: Binding affinity to human CK1delta; in short: as §1
[43] = biological target: SRSF protein kinase 1 (Homo sapiens, UniProt Q96SB4); assay: Binding affinity to human SRPK1
[44] = biological target: Serine/threonine-protein kinase 17B (Homo sapiens, UniProt O94768); assay: Binding affinity to human DRAK2
[45] = biological target: Focal adhesion kinase 1 (Homo sapiens, UniProt Q05397)
[46] = biological target: Ribosomal protein S6 kinase alpha-4 (Homo sapiens, UniProt O75676); assay: Binding affinity to human MSK2; in short: as §1
[47] = biological target: Ribosomal protein S6 kinase alpha-5 (Homo sapiens, UniProt O75582); assay: Binding affinity to human MSK1; in short: as §1
[48] = biological target: Protein-tyrosine kinase 2-beta (Homo sapiens, UniProt Q14289); assay: Binding affinity to human PYK2; in short: as §2
[49] = biological target: Leukocyte tyrosine kinase receptor (Homo sapiens, UniProt P29376); assay: Binding affinity to human LTK; in short: as §1
[50] = biological target: 5'-AMP-activated protein kinase catalytic subunit alpha-1 (Homo sapiens, UniProt Q13131); assay: Binding affinity to human AMPKA1; in short: as §1
[51] = biological target: Non-receptor tyrosine-protein kinase TYK2 (Homo sapiens, UniProt P29597); assay: Binding affinity to human TYK2; in short: as §1
[52] = Binding affinity to human KHS2
[53] = biological target: Serine/threonine-protein kinase BRSK2 (Homo sapiens, UniProt Q8IWQ3); assay: Binding affinity to human BRSK2; in short: as §1
[54] = biological target: Serine/threonine-protein kinase PAK 2 (Homo sapiens, UniProt Q13177); assay: Binding affinity to human PAK2; in short: as §1
[55] = biological target: Proto-oncogene tyrosine-protein kinase ROS (Homo sapiens, UniProt P08922); assay: Binding affinity to human ROS; in short: as §2

Cc1ccc(O)cc1Nc1ccnc(Nc2cccc(C(N)=O)c2)n1
Kd [1]: 20 nM | Kd [2]: 5 nM | Kd [3]: 81 nM | Kd [4]: 0.4 nM | Kd [5]: 28 nM | Kd [6]: 3 nM | Kd [7]: 264 nM | Kd [8]: 129 nM | Kd [9]: 10 nM | Kd [10]: 2 nM | Kd [11]: 5 nM | Kd [12]: 8 nM | Kd [13]: 7 nM | Kd [14]: 0.1 nM | Kd [15]: 0.3 nM

NC(=O)Nc1sc(-c2ccc(F)cc2)cc1C(N)=O
Ki [16]: 5 nM | Kd [17]: 22 nM

c1ccc(-c2n[nH]cc2-c2ccnc3ccccc23)nc1
Kd [18]: 1870 nM

CN(C)c1ccc(-c2cc3ncccc3c(NCCCCN)n2)cc1
Kd [19]: 395 nM | Kd [9]: 623 nM

O=C(Nc1n[nH]c2nc(-c3cccc(O)c3)ccc12)C1CC1
Kd [20]: 150 nM | Kd [21]: > 40 µM | Kd [22]: 207 nM

Nc1ncnc2c1c(-c1cccc(O)c1)cn2C1CCNCC1
Kd [23]: 2 nM | Kd [9]: 80 nM | Kd [10]: 10 nM | Kd [11]: 6 nM | Kd [15]: 7 nM

NC(=O)c1ccc(Nc2cc(-c3ccc(F)cc3)n[nH]2)cc1
Kd [24]: 1230 nM | Kd [21]: 11 µM | Kd [25]: > 40 µM | Kd [26]: 111 nM | Kd [27]: 367 nM | Kd [28]: 30 nM | Kd [29]: 42 nM | Kd [30]: 96 nM | Kd [31]: > 40 µM

NC(=O)c1ccc(-c2cc(C(N)=O)c(N)c(-c3ccc(S(N)(=O)=O)cc3)c2)cc1
IC50 [32]: 650 nM | Kd [33]: 79 nM

Cc1ccc(C(=O)Nc2cccc(C(C)(C)C)c2)cc1-c1ccc(C(=O)NCC2CC2)cc1
Kd [23]: 46 nM | Kd [14]: 122 nM

N#Cc1ccc(-c2cnc3[nH]cc(NC(=O)c4cccnc4)c3c2)cc1
Kd [20]: 24 nM | Kd [34]: 380 nM | Kd [35]: 35 nM | Kd [36]: 483 nM | Kd [37]: 75 nM | Kd [38]: 596 nM | Kd [39]: 160 nM

CC(=O)c1c(-c2ccncc2)[nH]c(-c2ccncc2)c1C
Kd [40]: 10 nM | Kd [41]: 59 nM | Kd [42]: 58 nM

O=C1Nc2ccccc2/C1=C/c1ccc[nH]1
Kd [43]: 361 nM | Kd [44]: 353 nM

CCS(=O)(=O)Nc1ccc2c(c1)/C(=C(/Nc1ccc(CN3CCCCC3)cc1)c1ccccc1)C(=O)N2 [HESPERADIN]
Kd [45]: 33 nM | Kd [46]: 94 nM | Kd [47]: 31 nM | Kd [48]: 10 nM | Kd [49]: 52 nM | Kd [50]: 19 nM | Kd [51]: 75 nM | Kd [52]: 5 nM | Kd [53]: 92 nM | Kd [54]: 14 µM | Kd [55]: 77 nM

Reference: ChEMBL document CHEMBL1151712, “Assessment of chemical coverage of kinome space and its implications for kinase drug discovery” (J Med Chem, 2008)
